pEC50, pIC50: −log10 of the molar value.
Assays:
[1] = target: T1, Tyrosine-protein phosphatase non-receptor type 2 (Homo sapiens, UniProt P17706); test: Inhibition of human PTPN2 expressed in Escherichia coli Rosetta 2 (DE3) using pNPP as substrate after 45 mins by spectrophotometric method
T1 sequence (P17706 whole entry): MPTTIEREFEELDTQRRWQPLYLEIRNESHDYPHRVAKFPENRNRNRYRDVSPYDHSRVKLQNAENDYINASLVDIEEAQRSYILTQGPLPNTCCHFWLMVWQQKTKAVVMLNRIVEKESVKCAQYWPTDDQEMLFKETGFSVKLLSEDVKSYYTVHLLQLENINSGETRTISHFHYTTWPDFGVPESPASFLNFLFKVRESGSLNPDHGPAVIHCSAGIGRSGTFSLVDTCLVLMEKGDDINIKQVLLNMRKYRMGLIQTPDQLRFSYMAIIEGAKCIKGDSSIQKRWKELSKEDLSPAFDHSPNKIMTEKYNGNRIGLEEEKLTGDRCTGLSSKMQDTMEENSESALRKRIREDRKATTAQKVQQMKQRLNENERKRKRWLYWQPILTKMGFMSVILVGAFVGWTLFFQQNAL

[2] = target: T2, Tyrosine-protein phosphatase non-receptor type 1 (Homo sapiens, UniProt P18031); test: Inhibition of human PTPN1 expressed in Escherichia coli Rosetta 2 (DE3) using pNPP as substrate after 45 mins by spectrophotometric method
T2 sequence (P18031 whole entry): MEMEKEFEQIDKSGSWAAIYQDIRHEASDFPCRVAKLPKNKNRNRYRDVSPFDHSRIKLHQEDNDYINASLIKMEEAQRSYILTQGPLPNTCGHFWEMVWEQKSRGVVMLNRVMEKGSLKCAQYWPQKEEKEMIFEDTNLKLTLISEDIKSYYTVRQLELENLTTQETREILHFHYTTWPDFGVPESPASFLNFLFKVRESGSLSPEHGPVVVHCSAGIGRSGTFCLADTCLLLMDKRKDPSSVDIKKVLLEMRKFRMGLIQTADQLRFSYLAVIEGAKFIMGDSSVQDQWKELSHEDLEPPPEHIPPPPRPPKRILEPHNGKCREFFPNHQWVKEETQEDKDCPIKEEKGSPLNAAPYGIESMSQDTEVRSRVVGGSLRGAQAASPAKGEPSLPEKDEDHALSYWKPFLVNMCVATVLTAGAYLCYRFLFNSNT

[3] = Inhibition of refolded rhodanese (unknown origin) preincubated with Escherichia coli GroEL/GroES for 60 mins by measuring rhodanese enzyme activity followed by compound addition by Fe(SCN)3 dye based spectrometric analysis; set-up: species or system Homo sapiens
[4] = target: T3, Malate dehydrogenase, mitochondrial (Sus scrofa, UniProt P00346); test: Inhibition of refolded pig heart mitochondrial MDH preincubated with Escherichia coli GroEL/GroES for 45 mins using sodium mesoxalate as substrate followed by compound addition and measured after 20 to 30 mins by spectrometric analysis
T3 sequence (P00346 whole entry): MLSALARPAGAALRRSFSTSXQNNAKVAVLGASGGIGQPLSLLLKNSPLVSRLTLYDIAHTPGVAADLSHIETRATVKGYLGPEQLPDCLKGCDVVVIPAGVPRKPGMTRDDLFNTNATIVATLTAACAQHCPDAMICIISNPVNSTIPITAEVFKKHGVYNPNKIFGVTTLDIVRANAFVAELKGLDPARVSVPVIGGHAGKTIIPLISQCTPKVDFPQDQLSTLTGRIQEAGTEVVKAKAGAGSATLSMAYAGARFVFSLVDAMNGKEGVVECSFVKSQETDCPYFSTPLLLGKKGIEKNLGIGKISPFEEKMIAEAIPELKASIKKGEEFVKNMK

[5] = target: T4, E. coli GroEL/ES (Escherichia coli, UniProt P0A6F5); test: Inhibition of Escherichia coli GroEL expressed in Escherichia coli DH5alpha/Escherichia coli GroES expressed in Escherichia coli BL21 (DE3) assessed as reduction in GroEL/GroES-mediated denatured rhodanese refolding by measuring rhodanese enzyme activity after 45 mins by Fe(SCN)3 dye based spectrometric analysis
T4 sequence (P0A6F5 whole entry, looked up): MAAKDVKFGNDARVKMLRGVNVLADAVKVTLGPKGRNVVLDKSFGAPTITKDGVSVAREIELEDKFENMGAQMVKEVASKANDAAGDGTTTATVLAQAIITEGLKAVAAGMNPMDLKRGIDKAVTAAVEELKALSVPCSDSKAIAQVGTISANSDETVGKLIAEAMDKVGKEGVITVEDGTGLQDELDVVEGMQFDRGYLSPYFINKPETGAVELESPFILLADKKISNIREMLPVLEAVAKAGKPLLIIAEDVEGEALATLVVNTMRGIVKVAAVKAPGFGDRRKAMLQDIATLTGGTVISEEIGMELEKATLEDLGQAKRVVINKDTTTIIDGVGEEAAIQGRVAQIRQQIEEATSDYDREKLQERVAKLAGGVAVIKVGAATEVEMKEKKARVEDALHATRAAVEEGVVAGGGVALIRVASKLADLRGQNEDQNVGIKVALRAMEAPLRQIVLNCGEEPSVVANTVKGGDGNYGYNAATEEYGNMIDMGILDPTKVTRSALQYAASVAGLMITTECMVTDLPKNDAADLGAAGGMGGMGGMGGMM

[6] = target: T5, Tyrosine-protein phosphatase non-receptor type 5 (Homo sapiens, UniProt P54829); test: Inhibition of human PTPN5 expressed in Escherichia coli Rosetta 2 (DE3) using pNPP as substrate after 45 mins by spectrophotometric method
T5 sequence (P54829 whole entry): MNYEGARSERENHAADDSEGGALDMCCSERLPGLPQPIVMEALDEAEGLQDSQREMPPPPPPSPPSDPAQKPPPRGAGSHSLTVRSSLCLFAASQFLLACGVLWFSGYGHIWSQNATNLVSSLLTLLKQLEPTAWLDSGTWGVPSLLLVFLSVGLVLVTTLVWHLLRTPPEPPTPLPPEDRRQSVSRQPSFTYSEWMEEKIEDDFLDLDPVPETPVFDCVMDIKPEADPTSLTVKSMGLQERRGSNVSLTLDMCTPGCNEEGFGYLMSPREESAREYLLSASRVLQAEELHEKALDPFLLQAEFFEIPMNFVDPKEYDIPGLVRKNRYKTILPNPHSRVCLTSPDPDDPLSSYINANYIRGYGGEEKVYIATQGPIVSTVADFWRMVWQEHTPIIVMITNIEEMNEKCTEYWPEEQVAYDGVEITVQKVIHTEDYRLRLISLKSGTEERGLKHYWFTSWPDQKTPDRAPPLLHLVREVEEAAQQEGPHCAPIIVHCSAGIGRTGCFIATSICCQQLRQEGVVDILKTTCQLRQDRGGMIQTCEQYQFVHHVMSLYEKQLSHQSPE

[7] = Cytotoxicity against human HEK293 cells assessed as reduction in cell viability after 48 hrs by Alamar blue assay; assay type: cell-based
In short: (§1)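 Alamar Blue viability read-out. Human liver (THLE-3) and kidney (HEK 293) cells incubated with compound for 48 h. Tested in dose-response to derive CC50.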

[8] = target: T4, E. coli GroEL/ES; test: Inhibition of Escherichia coli GroEL expressed in Escherichia coliDH5alpha/Escherichia coli GroES expressed in Escherichia coli BL21 (DE3) assessed as reduction in GroEL/GroES-mediated denatured pig heart mitochondrial MDH refolding by measuring MDH enzyme activity using sodium mesoxalate as substrate after 20 to 40 mins by spectrometric analysis
[9] = test system: Mycobacterium tuberculosis; test: Antitubercular activity against Mycobacterium tuberculosis H37Rv after 5 days; assay type: functional, organism-based; details: 120 h
[10] = Cytotoxicity against human THLE3 cells assessed as reduction in cell viability after 48 hrs by Alamar blue assay; assay type: cell-based; in short: as §1
[11] = test system: Mycobacterium tuberculosis; test: Antitubercular activity against Mycobacterium tuberculosis H37Rv after 5 days at 200 uM relative to control; assay type: functional; details: 120 h
In short: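 M. tuberculosis grown in liquid culture with compound at a fixed 200 μM for 5 days. Growth inhibition expressed as percent of control.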

[12] = target: HSP60/HSP10 (Homo sapiens, UniProt P10809); test: Inhibition of human HSP60 expressed in Escherichia coli Rosetta 2(DE3)/human HSP10 expressed in Escherichia coli Rosetta 2(DE3) pLysS cells assessed as reduction in HSP60/HSP10-mediated denatured pig heart mitochondrial MDH refolding by measuring MDH enzyme activity using sodium mesoxalate as substrate after 40 to 60 mins by spectrometric analysis
Sequence of HSP60/HSP10 (P10809 whole entry): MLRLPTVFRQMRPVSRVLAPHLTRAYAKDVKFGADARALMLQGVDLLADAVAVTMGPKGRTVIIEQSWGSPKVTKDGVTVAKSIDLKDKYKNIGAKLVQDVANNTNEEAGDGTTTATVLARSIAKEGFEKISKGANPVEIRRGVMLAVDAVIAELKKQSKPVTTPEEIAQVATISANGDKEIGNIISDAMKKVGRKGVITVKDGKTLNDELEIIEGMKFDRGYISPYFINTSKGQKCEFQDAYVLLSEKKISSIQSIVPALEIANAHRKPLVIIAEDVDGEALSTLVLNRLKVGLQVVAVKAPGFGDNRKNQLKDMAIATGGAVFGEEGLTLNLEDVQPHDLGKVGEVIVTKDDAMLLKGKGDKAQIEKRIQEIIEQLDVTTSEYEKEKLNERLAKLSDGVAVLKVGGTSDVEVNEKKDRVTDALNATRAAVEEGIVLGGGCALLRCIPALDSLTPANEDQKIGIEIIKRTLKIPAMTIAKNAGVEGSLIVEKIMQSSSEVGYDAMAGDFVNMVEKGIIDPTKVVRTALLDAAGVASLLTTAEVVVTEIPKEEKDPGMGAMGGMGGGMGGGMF
Sequence of HSP60/HSP10 (P61604 whole entry, further chain): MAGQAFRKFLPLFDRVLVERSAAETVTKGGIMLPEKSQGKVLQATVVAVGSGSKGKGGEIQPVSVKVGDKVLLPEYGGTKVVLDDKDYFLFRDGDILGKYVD

[13] = target: T6, Phosphotyrosine protein phosphatase (Mycobacterium tuberculosis, UniProt A0A045ISB3); test: Inhibition of Mycobacterium tuberculosis His-tagged PtpB expressed in Escherichia coli Rosetta 2 (DE3) using pNPP as substrate after 30 mins by spectrophotometric method
T6 sequence (A0A045ISB3 whole entry): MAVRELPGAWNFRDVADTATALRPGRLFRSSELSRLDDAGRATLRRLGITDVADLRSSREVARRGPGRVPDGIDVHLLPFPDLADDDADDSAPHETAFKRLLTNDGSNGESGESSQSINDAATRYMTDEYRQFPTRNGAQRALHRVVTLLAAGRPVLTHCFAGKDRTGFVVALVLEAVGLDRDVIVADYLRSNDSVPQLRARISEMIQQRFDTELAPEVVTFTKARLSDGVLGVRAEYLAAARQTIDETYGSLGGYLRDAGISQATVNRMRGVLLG

Row | Structure (SMILES) | pIC50 [1] | pIC50 [2] | pIC50 [3] | pIC50 [4] | pIC50 [5] | pIC50 [6] | CC50 at 48 h [7] [µM] | pIC50 [8] | pEC50 [9] | CC50 at 48 h [10] [µM] | inhibition at 200 µM [11] [%] | pIC50 [12] | pIC50 [13]
1 | O=S(=O)(Nc1ccc2oc(-c3ccccc3)nc2c1)c1cccs1 | 4.06 | < 4.00 | < 4.00 | < 4.20 | 3.67 | 4.07 | 97 | < 4.00 | < 3.70 | 35 | 68 | 4.05 | 4.09
2 | O=S(=O)(Nc1ccc(-c2nc3ccccc3o2)cc1)c1cccs1 | < 4.00 | < 4.00 | < 4.00 | < 4.20 | 3.62 | 4.03 | > 100 | < 4.00 | < 3.70 | 98 | 68 | 4.20 | 4.32
3 | O=S(=O)(Nc1ccc(-c2nc3ccccc3o2)cc1)c1ccccc1 | 4.18 | 4.19 | < 4.00 | < 4.20 | 3.66 | 4.29 | > 100 | 4.03 | 3.75 | 96 | 71 | < 4.00 | 4.10
4 | Cc1ccccc1S(=O)(=O)Nc1ccc(-c2nc3ccccc3o2)cc1 | 4.30 | 4.28 | < 4.00 | < 4.20 | 3.95 | 4.49 | > 100 | 4.12 | 3.75 | 86 | 58 | 4.07 | 4.42
5 | O=S(=O)(Nc1ccc(-c2nc3ccccc3o2)cc1)c1ccccc1C(F)(F)F | 4.21 | 4.36 | < 4.00 | < 4.20 | 3.78 | 4.28 | > 100 | 4.12 | < 3.70 | 91 | 58 | 4.13 | 4.24
6 | O=[N+]([O-])c1cc(S(=O)(=O)Nc2ccc(-c3nc4ccccc4o3)cc2)ccc1Cl | 4.21 | 4.42 | < 4.00 | < 4.20 | 4.36 | 4.34 | 85 | 4.70 | 3.71 | 24 | 52 | 4.77 | 4.46
7 | Cc1ccccc1S(=O)(=O)Nc1ccc2oc(-c3ccccc3)nc2c1 | 4.54 | 4.39 | < 4.00 | < 4.20 | 3.90 | 4.52 | 57 | < 4.00 | 3.71 | 35 | 61 | < 4.00 | 4.23
8 | O=S(=O)(Nc1ccc(-c2nc3ccccc3o2)cc1)c1cccc(C(F)(F)F)c1 | 4.32 | 4.36 | < 4.00 | < 4.20 | 3.77 | 4.40 | > 100 | 4.28 | < 3.70 | 82 | 50 | 4.24 | 4.31
9 | O=S(=O)(Nc1ccc2oc(-c3ccccc3)nc2c1)c1ccccc1 | 4.19 | 4.11 | < 4.00 | < 4.20 | 3.72 | 4.38 | 46 | < 4.00 | 3.98 | 33 | 76 | < 4.00 | 4.06

— ChEMBL document CHEMBL4387722
